Results gathered from unrelated publications.
Compare with care: the assays were run in different laboratories.
Technique: competition with immobilised ligand
RPS6KA3 N-terminal kinase domain: Ribosomal protein S6 kinase alpha-3, N-terminal kinase domain (RPS6KA3, Homo sapiens, UniProt P51812)
RPS6KA3 C-terminal kinase domain: Ribosomal protein S6 kinase alpha-3, C-terminal kinase domain (RPS6KA3, Homo sapiens, UniProt P51812)

SMILES | target | read-out | tested at | remaining binding
C=CC(=O)N1CCC(C(=O)NCC(=O)N2CCN(c3nc(-c4cnc(N)nc4C(F)F)nc(N4CCOCC4)n3)CC2)CC1 | RPS6KA3 N-terminal kinase domain | binding | 1 µM | 85%
CN(C)c1nccc(-c2cnc3ncccn23)n1 | RPS6KA3 N-terminal kinase domain | binding | 1 µM | 70%
O=C(c1ccc(Nc2ncc(Cl)c(-c3cc4ccccc4s3)n2)cc1)N1CCC(N2CCCC2)CC1 | RPS6KA3 N-terminal kinase domain | binding | 1 µM | 42%
COc1ccc2c(O[C@@H]3C[C@H]4C(=O)N[C@]5(C(=O)O)CC5/C=C\CCCCC[C@H](NC(=O)OC5CCCC5)C(=O)N4C3)cc(-c3csc(NC(=O)C(C)C)n3)nc2c1C (stereo partly shown) | RPS6KA3 N-terminal kinase domain | cell-free assay | 1 µM | 100%
c1cncc(-c2cccc(Nc3nccc(NC4CCCCC4)n3)c2)c1 | RPS6KA3 N-terminal kinase domain | binding | 10 µM | 42%
c1cnn2ncc(-c3ccnc(N4CCC45COC5)n3)c2c1 | RPS6KA3 N-terminal kinase domain | binding | 1 µM | 61%
O=C(Nc1c[nH]nc1C(=O)NC1CCNCC1)c1cc(F)cc(F)c1 | RPS6KA3 N-terminal kinase domain | binding | 1 µM | 74%
O=C(NCCCN1CCOCC1)c1ccc(Nc2ncc(Cl)c(-c3ccc(Cl)s3)n2)cc1 | RPS6KA3 N-terminal kinase domain | binding | 1 µM | 61%
F[C@@H]1CCN(c2nccc(-c3cnn4ncccc34)n2)C1 | RPS6KA3 N-terminal kinase domain | binding | 1 µM | 100%
Cc1c(NC(=O)c2cc(C(N)=O)nc3cc(F)ccc23)c(C(F)(F)F)nn1Cc1ccc(C(C)(C)C)cc1 | RPS6KA3 C-terminal kinase domain | cell-free assay | 1 µM | 100%
C[C@@H](c1ccc(-n2cnc3c(N)ncnc32)cc1)N1CCc2nn(C)c(Cc3ccccc3)c2C1=O | RPS6KA3 C-terminal kinase domain | binding | 0.1 µM | 94%
C[C@H]1CCN(c2nccc(-c3cnn4ncccc34)n2)C1 | RPS6KA3 N-terminal kinase domain | binding | 1 µM | 78%
C[C@H](c1ccnc(Nc2nc3ccc(-c4cc(N(C)C)ncn4)cc3[nH]2)c1)N1CCN(C(=O)CC(F)(F)F)CC1 | RPS6KA3 C-terminal kinase domain | cell-free assay | 0.1 µM | 100%
COc1cnc(Nc2cccc(S(N)(=O)=O)c2)nc1N1CCN(c2ccccc2)C(=O)C1 | RPS6KA3 C-terminal kinase domain | binding | 1 µM | 97%
C[C@H](NC(=O)c1cnc2n1[C@](C)(Cc1ccc(C#N)cc1)C(=O)N2c1cc(Cl)c(F)c(Cl)c1)C(=O)NC1(c2ccccn2)CC1 | RPS6KA3 N-terminal kinase domain | cell-free assay | 1 µM | 100%
N[C@@H]1CCN(c2nccc(-c3cnn4ncccc34)n2)C1 | RPS6KA3 C-terminal kinase domain | binding | 1 µM | 41%
O=C(c1ccc(Nc2nccc(-c3cc4ccccc4s3)n2)cc1)N1CCC(N2CCCC2)CC1 | RPS6KA3 C-terminal kinase domain | binding | 1 µM | 66%
CN(C)c1nccc(-c2cnn3ncccc23)n1 | RPS6KA3 N-terminal kinase domain | binding | 1 µM | 82%
O=C(NC[C@@H]1[C@H]2CN(C(=O)OCc3cc(C(F)(F)F)cc(C(F)(F)F)c3)C[C@@H]12)c1ccc2[nH]nnc2c1 | RPS6KA3 N-terminal kinase domain | cell-free assay | 1 µM | 94%
